# Test results reported in PMC12138178 (The New Phytologist, 2025).
# How the values were obtained:
# MpPR10.5 protein [1] = target: T1, MpPR10.5 protein (Marchantia polymorpha, UniProt A0A2R6WRE7); test: Intrinsic tryptophan fluorescence binding assay
# T1 sequence (A0A2R6WRE7 1-149): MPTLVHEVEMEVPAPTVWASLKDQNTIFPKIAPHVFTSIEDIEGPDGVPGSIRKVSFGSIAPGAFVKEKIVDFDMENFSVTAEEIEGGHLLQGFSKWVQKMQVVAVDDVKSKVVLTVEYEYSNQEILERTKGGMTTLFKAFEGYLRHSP
# How it was run: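 His-SUMO-tagged PR10 protein, expressed in E. coli Rosetta-Gami 2 and purified by IMAC and size exclusion, used at 1.1 μM in 20 mM Tris pH 8.5, 200 mM NaCl. DMSO stocks of test compound at eight levels (0–20 mM or 0–4 mM) were diluted 10× in buffer and added. Incubated 5 min at 22°C. Excitation 280 nm, emission 340 nm. Six replicates; buffer controls subtracted. |ΔF|/F0 versus concentration was fitted to a one-site specific binding model to give Kd.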
# MpPR10.5 protein [2] = target: T1, MpPR10.5 protein; test: Naringenin chalcone oxidation assay; type: physicochemical; details: pH 7.5, 30 min
# How it was run: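 Run in 20 mM Tris pH 7.5 or 8.5 with 200 mM NaCl, either as buffer alone or with 15 μM His-SUMO-tagged PR10 protein. A blank was recorded first. Test compound was added from a 1.4 mM DMSO stock to 10 μM final. UV–Vis spectra (190–840 nm, 1 cm path) were taken every 1 min for 30 min, following the 377 and 322 nm peaks.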
affinity for MpPR10.5 (in words) (MpPR10.5 protein [1]),"Kd (MpPR10.5 protein [1]; Kd (dissociation constant), His-SUMO-MpPR10.5 fusion protein, 20 mM Tris pH 8.5, 200 mM NaCl, 22°C, nd = not detected)",stability under the experimental conditions (absorption peak at 322 nm) (MpPR10.5 protein [2]),SMILES
high affinity,,,O=C(/C=C/c1ccc(O)c(O)c1)c1ccc(O)cc1O [Butein]
very low affinity,> 119 µM,,O=C(O)/C=C/c1ccccc1 [Cinnamic acid]
high affinity,,,O=C(/C=C/c1ccc(O)cc1)c1ccc(O)cc1O [Isoliquiritigenin]
,,remained completely stable,O=C1C[C@@H](c2ccc(O)cc2)Oc2cc(O)cc(O)c21 [Naringenin]
high affinity,,,O=C(CCc1ccc(O)cc1)c1c(O)cc(O)cc1O [Phloretin]
no affinity,,,O=C(O)C=Cc1ccc(O)cc1 [p-Coumaric acid]
